For experiment [1], the system named is Rattus norvegicus. As to the kind of experiment: Antiinflammatory activity in albino rat assessed as inhibition of carrageenan-induced paw oedema at 100 mg/kg, po measured after 180 mins of carrageenan challenge relative to control. Format: functional. Particulars: 3 h. An outline of the steps:
(§1)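 Rat hind paw oedema induced by 0.1 mL 1% carrageenan injected subplantar into the right hind paw. Paw volume measured plethysmographically before carrageenan and at 30, 60, 120 and 180 min after. Percent oedema inhibition calculated versus a saline control group. Six animals per group, mean ± SE; one-way ANOVA with Tukey–Kramer test, p < 0.01.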

For experiment [2], the system named is Rattus norvegicus. As to the kind of experiment: Antiinflammatory activity in albino rat assessed as inhibition of carrageenan-induced paw oedema at 100 mg/kg, po measured after 120 mins of carrageenan challenge relative to control. Format: functional. Particulars: 2 h. In outline: as §1
A general note: The carrageenan paw model is a standard test of acute inflammation.

For experiment [3], the system named is Rattus norvegicus. As to the kind of experiment: Antiinflammatory activity in albino rat assessed as inhibition of carrageenan-induced paw oedema at 100 mg/kg, po measured after 30 mins of carrageenan challenge relative to control. Format: functional. Particulars: 0.5 h. An outline of the steps:
as §1

The next experiment relates to Mus musculus. As to the kind of experiment: Analgesic activity in Swiss albino mouse assessed as protection against acetic acid-induced writhing at 100 mg/kg, po administered 1 hr prior to acetic acid challenge relative to control measured after 3 hrs. Format: functional. In outline: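 Swiss albino mice (20–25 g), six per group. Baseline writhes counted over 20 min starting 5 min after ip 0.6% acetic acid (10 ml/kg); the same mice were dosed orally the next day, 1 h before acetic acid, and writhes counted again. Protection = (1 − […]) × 100. Mean ± SE; one-way ANOVA with Tukey–Kramer test, p < 0.01.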
On the technique in general: In writhing tests, fewer writhes than in controls are read as antinociception.

Experiment [4] relates to Rattus norvegicus. As to the kind of experiment: Antiinflammatory activity in albino rat assessed as inhibition of carrageenan-induced paw oedema at 100 mg/kg, po measured after 60 mins of carrageenan challenge relative to control. Type of experiment: functional. Particulars: 1 h. An outline of the steps:
as §1

Experiment [5] is filed under the species Rattus norvegicus. As to the kind of experiment: animal or person. Particulars: albino, po, 0.5 h, read-out: INH.
The species named for experiment [6] is Rattus norvegicus. As to the kind of experiment: animal or person. Particulars: albino, po, 2 h, read-out: INH.
Experiment [7] is filed under the species Rattus norvegicus. As to the kind of experiment: animal or person. Particulars: albino, po, 1 h, read-out: INH.
Experiment [8] is filed under the species Rattus norvegicus. As to the kind of experiment: animal or person. Particulars: albino, po, 3 h, read-out: INH.

Consider `Clc1cccc(NCc2nc3ccccc3[nH]2)c1`, for which the inhibition in vivo at 100 mg/kg amounted to 44.4% in the experiment on Rattus norvegicus [1], 41.1% in the experiment with Rattus norvegicus [2], 15.3% with Rattus norvegicus [3] and 26.6% with Rattus norvegicus [4]. The Activity in the experiment on Mus musculus was 81.33%.
The matching figures for `O=[N+]([O-])c1ccc2nc(CNc3ccc(Br)cc3)[nH]c2c1`: 22.2%, 23.5%, 15.3%, 20% and 79%.
The like results for `Brc1ccc2nc(CNc3ccccc3)[nH]c2c1` were, in that order, 22.2%, 29.4%, 7.6%, 26.6% and 80%.
For `Brc1ccc(NCc2nc3ccc(Br)cc3[nH]2)cc1`, the inhibition in vivo at 100 mg/kg is 16.6% with Rattus norvegicus [1], 23.5% with Rattus norvegicus [2] and 20% with Rattus norvegicus [4]. Besides, the Activity with Mus musculus was 85.66%.
The like results for `COc1ccc(NCc2nc3ccc(Br)cc3[nH]2)cc1` were, in that order, 12.5%, 17.6%, 13.3% and 83.33%.
With `Cc1ccc(NCc2nc3ccc(Br)cc3[nH]2)cc1`, the inhibition in vivo at 100 mg/kg in the experiment on Rattus norvegicus [1] was 16.6%; with Rattus norvegicus [2], 23.5%; in the experiment on Rattus norvegicus [3], 7.6%; in the experiment with Rattus norvegicus [4], 20%. Moreover, the Activity in the experiment on Mus musculus turned out to be 88%.
The like results for `COc1ccc(NCc2nc3ccccc3[nH]2)cc1` were, in that order, 33.3%, 29.4%, 7.6%, 26.6% and 83.33%.
For `Clc1ccccc1NCc1nc2ccc(Br)cc2[nH]1`, the inhibition in vivo at 100 mg/kg is 22.2% with Rattus norvegicus [1], 23.5% with Rattus norvegicus [2] and 20% in the experiment on Rattus norvegicus [4]. Further, the Activity in the experiment with Mus musculus is listed as 80%.
As to `Clc1cccc(NCc2nc3ccc(Br)cc3[nH]2)c1`, the inhibition in vivo at 100 mg/kg in the experiment with Rattus norvegicus [1] worked out at 16.6%; in the experiment on Rattus norvegicus [2] it was 17.6%; in the experiment on Rattus norvegicus [3], 7.6%; with Rattus norvegicus [4], 26.6%. The Activity in the experiment on Mus musculus turned out to be 89%.
The like results for `c1ccc(NCc2nc3ccccc3[nH]2)cc1` were, in that order, 38.8%, 41.1%, 7.6%, 26.6% and 72.33%.
Take `CS(=O)(=O)Nc1ccc([N+](=O)[O-])cc1Oc1ccccc1` [NIMESULIDE]: the inhibition in vivo at 50 mg/kg in the experiment listed under Rattus norvegicus [5] came to 15.3%; in the experiment filed under Rattus norvegicus [6], 41.1%; in the experiment listed under Rattus norvegicus [7], 26.6%; in the experiment listed under Rattus norvegicus [8], 44.4%.

Source of the values: ChEMBL document CHEMBL1157854, “In-vivo analgesic and anti-inflammatory activities of newly synthesized benzimidazole derivatives” (2010).
